Data reported in ChEMBL document CHEMBL1124808, “The synthesis and antiallergy activity of 1-(aryloxy)-4-(4-arylpiperazinyl)-2-butanol derivatives” (1990).

What was measured:
Assay type in all cases: functional
Rattus norvegicus [1] = assay: Percent change in volume of foot edema of test compound to that of positive control was determined at a dose of 31.6 mg/kg in rat; […]/-69
Rattus norvegicus [2] = assay: Percent change in volume of foot edema of test compound to that of positive control was determined at a dose of 10 mg/kg in rat; […]
Rattus norvegicus [3] = assay: Oral Antiallergic activity in the passive foot anaphylaxis (PFA) assay of various amines at the dose of 3.16 mg/kg; -33/-84
Rattus norvegicus [4] = assay: Percent change in volume of foot edema of test compound to that of positive control was determined at a dose of 31.6 mg/kg in rat; -59/-83
Rattus norvegicus [5] = assay: Percent change in volume of foot edema of test compound to that of positive control was determined at a dose of 10 mg/kg in rat; -2/-65
Rattus norvegicus [6] = assay: Percent change in volume of foot edema of test compound to that of positive control was determined at a dose of 10 mg/kg in rat; -9/-80
Rattus norvegicus [7] = assay: Percent change in volume of foot edema of test compound to that of positive control was determined at a dose of 31.6 mg/kg in rat; -61/-63
Rattus norvegicus [8] = assay: Percent change in volume of foot edema of test compound to that of positive control was determined at a dose of 31.6 mg/kg in rat; -75/-83
Rattus norvegicus [9] = assay: Oral Antiallergic activity in the passive foot anaphylaxis (PFA) assay of various amines at the dose of 3.16 mg/kg; -38/-78
Rattus norvegicus [10] = assay: Percent change in volume of foot edema of test compound to that of positive control was determined at a dose of 10 mg/kg in rat; -61/-88
Rattus norvegicus [11] = assay: Percent change in volume of foot edema of test compound to that of positive control was determined at a dose of 10 mg/kg in rat; +22/-73
Rattus norvegicus [12] = assay: Percent change in volume of foot edema of test compound to that of positive control was determined at a dose of 31.6 mg/kg in rat; -85/-78
Rattus norvegicus [13] = assay: Percent change in volume of foot edema of test compound to that of positive control was determined at a dose of 31.6 mg/kg in rat; -66/-66
Rattus norvegicus [14] = assay: Percent change in volume of foot edema of test compound to that of positive control was determined at a dose of 10 mg/kg in rat; -11/-65
Rattus norvegicus [15] = assay: Percent change in volume of foot edema of test compound to that of positive control was determined at a dose of 31.6 mg/kg in rat; -17/-70
Rattus norvegicus [16] = assay: Percent change in volume of foot edema of test compound to that of positive control was determined at a dose of 31.6 mg/kg in rat; -48/-84
Rattus norvegicus [17] = assay: Percent change in volume of foot edema of test compound to that of positive control was determined at a dose of 10 mg/kg in rat; +14/-44
Rattus norvegicus [18] = assay: Percent change in volume of foot edema of test compound to that of positive control was determined at a dose of 31.6 mg/kg in rat; -88/-75
Cavia porcellus = species: Cavia porcellus; assay: Dose that protects 50% of guinea pig from collapse was determined in guinea pig anaphylaxis assay; details: read-out: PD50
In short: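 Guinea pigs dosed by gavage (10 mL/kg) with compound in 0.5% Tween 80/water; reference theophylline 100 mg/kg po. At 1–24 h, exposed in chamber to aerosolized 1% (w/v) egg albumin at 10 L air/min for up to 5 min; protected if no collapse within 5 min. PD50 by Litchfield and Wilcoxon.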

Rattus norvegicus [19] = assay: Percent change in volume of foot edema of test compound to that of positive control was determined at a dose of 10 mg/kg in rat; -34/-78
Rattus norvegicus [20] = assay: Percent change in volume of foot edema of test compound to that of positive control was determined at a dose of 31.6 mg/kg in rat; -54/-44
Rattus norvegicus [21] = assay: Percent change in volume of foot edema of test compound to that of positive control was determined at a dose of 10 mg/kg in rat; -10/-44
Rattus norvegicus [22] = assay: Percent change in volume of foot edema of test compound to that of positive control was determined at a dose of 31.6 mg/kg in rat; 39/-78
Rattus norvegicus [23] = assay: Percent change in volume of foot edema of test compound to that of positive control was determined at a dose of 31.6 mg/kg in rat; -40/-81
Rattus norvegicus [24] = assay: Percent change in volume of foot edema of test compound to that of positive control was determined at a dose of 10 mg/kg in rat; -53/-76
Rattus norvegicus [25] = assay: Percent change in volume of foot edema of test compound to that of positive control was determined at a dose of 3.16 mg/kg in rat; -50/-84
Rattus norvegicus [26] = assay: Percent change in volume of foot edema of test compound to that of positive control was determined at a dose of 31.6 mg/kg in rat; -83/-69
Rattus norvegicus [27] = assay: Percent change in volume of foot edema of test compound to that of positive control was determined at a dose of 31.6 mg/kg in rat; -78/-69
Rattus norvegicus [28] = assay: Percent change in volume of foot edema of test compound to that of positive control was determined at a dose of 3.16 mg/kg in rat; -36/-80
Rattus norvegicus [29] = assay: Percent change in volume of foot edema of test compound to that of positive control was determined at a dose of 10 mg/kg in rat; -55/-63

## Cc1cc(OCC(O)CCN2CCN(c3ccccc3)CC2)ccc1Cl (stereo unspecified)
Rattus norvegicus [1]
  PFA: -71
Rattus norvegicus [2]
  PFA: -45
Rattus norvegicus [3]
  PFA: -33

## OC(CCN1CCN(c2ccc(Br)cc2)CC1)COc1ccccc1 (stereo unspecified)
Rattus norvegicus [4]
  PFA: -59
Rattus norvegicus [5]
  PFA: -2

## OC(CCN1CCN(c2ccc(Cl)c(Cl)c2)CC1)COc1ccccc1 (stereo unspecified)
Rattus norvegicus [6]
  PFA: -9
Rattus norvegicus [7]
  PFA: -61

## CC(=O)c1ccc(N2CCN(CCC(O)COc3ccc(Cl)cc3)CC2)cc1 (stereo unspecified)
Rattus norvegicus [8]
  PFA: -75
Rattus norvegicus [9]
  PFA: -38
Rattus norvegicus [10]
  PFA: -61

## OC(CCN1CCN(c2cccc(Cl)c2)CC1)COc1ccccc1 (stereo unspecified)
Rattus norvegicus [11]
  PFA: 22
Rattus norvegicus [12]
  PFA: -85

## Cc1ccc(OCC(O)CCN2CCN(c3ccccc3)CC2)cc1 (stereo unspecified)
Rattus norvegicus [13]
  PFA: -66
Rattus norvegicus [14]
  PFA: -11

## OC(CCOc1ccccc1)CN1CCN(c2ccccc2)CC1 (stereo unspecified)
Rattus norvegicus [15]
  PFA: -17

## Cc1cc(C)cc(OCC(O)CCN2CCN(c3ccccc3)CC2)c1 (stereo unspecified)
Rattus norvegicus [16]
  PFA: -48
Rattus norvegicus [17]
  PFA: 14

## OC(CCN1CCN(c2ccccc2)CC1)COc1ccccc1 (stereo unspecified)
Rattus norvegicus [18]
  PFA: -88
Cavia porcellus
  ED50: 40 mg/kg
Rattus norvegicus [19]
  PFA: -34

## COc1ccc(OCC(O)CCN2CCN(c3ccccc3)CC2)cc1 (stereo unspecified)
Rattus norvegicus [20]
  PFA: -54
Rattus norvegicus [21]
  PFA: -10

## OC(CCN1CCN(c2cccc(C(F)(F)F)c2)CC1)COc1ccccc1 (stereo unspecified)
Rattus norvegicus [22]
  PFA: 39

## c1ccc(OCCN2CCN(c3ccccc3)CC2)cc1
Rattus norvegicus [23]
  PFA: -40

## OC(CCN1CCN(c2ccccc2)CC1)COc1ccc(Cl)cc1 (stereo unspecified)
Cavia porcellus
  ED50: 6.69 mg/kg
Rattus norvegicus [24]
  PFA: -53
Rattus norvegicus [25]
  PFA: -50
Rattus norvegicus [26]
  PFA: -83

## OC(CCN1CCN(c2ccc(F)cc2)CC1)COc1ccc(Cl)cc1 (stereo unspecified)
Rattus norvegicus [27]
  PFA: -78
Rattus norvegicus [28]
  PFA: -36
Rattus norvegicus [29]
  PFA: -55
